# Source: ChEMBL document CHEMBL4138042, “A Scaffold Merging Approach to Hsp90 C-terminal Inhibition: Synthesis and Evaluation of a Chimeric Library” (Medchemcomm, 2017)
# Activity calls are given as the source filed them. The calls are words filed in the database; no cut-off is given here.
# What was measured:
# MCF7 [1] = assay: Antiproliferative activity in human MCF7 cells incubated for 72 hrs by MTS/PMS cell proliferation assay; format: functional, cell-based; settings: MCF7, 72 h
# Method in brief: (§1)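 Values are mean ± SD of at least three separate experiments, each run in triplicate.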
# SK-BR-3 = assay: Antiproliferative activity in human SKBR3 cells incubated for 72 hrs by MTS/PMS cell proliferation assay; format: functional, cell-based; settings: SK-BR-3, 72 h; method in brief: as §1
# MCF7 [2] = assay: Induction of heat shock response in human MCF7 cells assessed as effect on Hsp70 protein levels at 0.5 and 10 fold antiproliferative IC50 incubated for 24 hrs by Western blotting method; format: cell-based; settings: mcf7, 24 h
# [3] = molecular target: T1, Heat shock protein HSP90 (Homo sapiens) (UniProt P07900+P08238); assay: Inhibition of HSP90 in human MCF7 cells assessed as reduction in ERalpha protein level incubated for 24 hrs by Western blotting method; format: cell-based
# Method in brief: (§2)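 Treated MCF-7 cells were analysed by western blot for the Hsp90 clients HER2, CDK4, ER-α and cyclin D1. Actin served as the Hsp90-independent control protein.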
# [4] = molecular target: T1, Heat shock protein HSP90 (Homo sapiens); assay: Inhibition of HSP90 in human MCF7 cells assessed as reduction in HER2 protein level incubated for 24 hrs by Western blotting method; format: cell-based; method in brief: as §2
# MCF7 [5] = assay: Effect on actin protein expression in human MCF7 cells at 0.5 and 10 fold antiproliferative IC50 incubated for 24 hrs by Western blotting method; format: cell-based; settings: mcf7, 24 h; method in brief: as §2
# MCF7 [6] = assay: Induction of heat shock response in human MCF7 cells assessed as effect on Hsp90 protein levels at antiproliferative 0.5 and 10 fold IC50 incubated for 24 hrs by Western blotting method; format: cell-based; settings: mcf7, 24 h
# [7] = molecular target: T1, Heat shock protein HSP90 (Homo sapiens); assay: Inhibition of HSP90 in human PC3-MM2 cells expressing luciferase assessed as reduction in heat-denatured lucifearse refolding incubated for 1 hr by luciferase rematuration assay; format: cell-based
# Method in brief: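 PC3-MM2 cells expressing firefly luciferase were heated to denature luciferase, then incubated with DMSO or test compound. Luciferase activity was then measured to gauge refolding. Read-out is RLU relative to DMSO, given as mean ± SD of at least two separate experiments run in triplicate.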
# [8] = molecular target: T1, Heat shock protein HSP90 (Homo sapiens); assay: Inhibition of HSP90 in human MCF7 cells assessed as reduction in cyclin D1 protein level incubated for 24 hrs by Western blotting method; format: cell-based; method in brief: as §2
# [9] = molecular target: T1, Heat shock protein HSP90 (Homo sapiens); assay: Inhibition of HSP90 in human MCF7 cells assessed as reduction in CDK4 protein level incubated for 24 hrs by Western blotting method; format: cell-based; method in brief: as §2
# [10] = Inhibition of full length chicken Hsp90beta (1 to 728 amino acids); set-up: species or system Gallus gallus
EC50 (MCF7 [1]),EC50 (SK-BR-3),inhibition [7],Compound,further results
2300 nM,1900 nM,,COc1cccc(-c2cc(C(=O)Nc3cccc(-c4ccc(OC5CCN(C)CC5)cc4-c4cccc(C(F)(F)F)c4)c3)ccc2OC)c1,
1000 nM,800 nM,Active,CN1CCC(Oc2ccc(-c3ccc(NC(=O)c4cn(Cc5ccc([N+](=O)[O-])cc5)nn4)cc3)c(-c3cccc(C(F)(F)F)c3)c2)CC1,
3000 nM,2400 nM,,CN1CCC(Oc2ccc(-c3ccc(NC(=O)c4ccc(C(C)(C)C)cc4)cc3)c(-c3cccc(C(F)(F)F)c3)c2)CC1,
900 nM,500 nM,Active,COc1ccc(Cn2cc(C(=O)Nc3ccc(-c4ccc(OC5CCN(C)CC5)cc4-c4cccc(C(F)(F)F)c4)cc3)nn2)cc1,
3300 nM,3200 nM,,CC(=O)Oc1ccc(C(=O)Nc2ccc(-c3ccc(OC4CCN(C)CC4)cc3-c3cccc(F)c3)cc2)cc1CC=C(C)C,
4200 nM,4200 nM,,CN1CCC(Oc2ccc(-c3ccc(NC(=O)c4ccc(C(C)(C)C)cc4)cc3)c(-c3cccc(F)c3)c2)CC1,
4400 nM,3300 nM,,CC(=O)Oc1ccc(C(=O)Nc2cccc(-c3ccc(OC4CCN(C)CC4)cc3-c3cccc(F)c3)c2)cc1CC=C(C)C,
2900 nM,2200 nM,Active,CN1CCC(Oc2ccc(-c3ccc(NC(=O)c4cn(Cc5ccccc5)nn4)cc3)c(-c3cccc(C(F)(F)F)c3)c2)CC1,

# Continued, molecule first:
Compound,EC50 (MCF7 [1]),EC50 (SK-BR-3),inhibition [7],further results
CN1CCC(Oc2ccc(-c3cccc(NC(=O)c4ccc(C(C)(C)C)cc4)c3)c(-c3cccc(F)c3)c2)CC1,5200 nM,6200 nM,,
CN1CCC(Oc2ccc(-c3ccc(NC(=O)c4ccc(Br)cc4)cc3)c(-c3cccc(C(F)(F)F)c3)c2)CC1,3400 nM,3500 nM,Active,Activity (MCF7 [2]): Non-Toxic; inhibition [3]: Dose-dependent effect; inhibition [4]: Dose-dependent effect; Activity (MCF7 [5]): Non-Toxic; Activity (MCF7 [6]): Non-Toxic; inhibition [8]: Dose-dependent effect; inhibition [9]: Dose-dependent effect
COc1ccc(Cn2cc(C(=O)Nc3cccc(-c4ccc(OC5CCN(C)CC5)cc4-c4cccc(C(F)(F)F)c4)c3)nn2)cc1,4000 nM,4000 nM,Active,
CN1CCC(Oc2ccc(-c3ccc(NC(=O)c4ccc(Br)cc4)cc3)c(-c3cccc(F)c3)c2)CC1,5100 nM,5200 nM,Active,
COc1cccc(-c2cc(C(=O)Nc3cccc(-c4ccc(OC5CCN(C)CC5)cc4)c3)ccc2OC)c1,1600 nM,1500 nM,,
CC(=O)Oc1ccc(C(=O)Nc2ccc(-c3ccc(OC4CCN(C)CC4)cc3-c3cccc(C(F)(F)F)c3)cc2)cc1CC=C(C)C,2600 nM,2300 nM,,
CN1CCC(Oc2ccc(-c3cccc(NC(=O)c4ccc(C(C)(C)C)cc4)c3)c(-c3cccc(C(F)(F)F)c3)c2)CC1,2800 nM,1800 nM,,
COc1cccc(-c2cc(C(=O)Nc3ccc(-c4ccc(OC5CCN(C)CC5)cc4-c4cccc(C(F)(F)F)c4)cc3)ccc2OC)c1,2200 nM,1800 nM,,
COc1cccc(-c2cc(C(=O)Nc3cccc(-c4ccc(OC5CCN(C)CC5)cc4-c4cccc(F)c4)c3)ccc2OC)c1,4200 nM,4100 nM,,
COc1cccc(-c2cc(C(=O)Nc3ccc(-c4ccc(OC5CCN(C)CC5)cc4-c4cccc(F)c4)cc3)ccc2OC)c1,2100 nM,4200 nM,,
COc1cccc(-c2cc(C(=O)NCCc3ccc(OC4CCN(C)CC4)cc3-c3cccc(C(F)(F)F)c3)ccc2OC)c1,2700 nM,3500 nM,,
CN1CCC(Oc2ccc(-c3cccc(NC(=O)c4ccc(Br)cc4)c3)c(-c3cccc(F)c3)c2)CC1,5600 nM,5900 nM,Active,
CC(=O)Oc1ccc(C(=O)Nc2cccc(-c3ccc(OC4CCN(C)CC4)cc3-c3cccc(C(F)(F)F)c3)c2)cc1CC=C(C)C,3000 nM,2900 nM,,
CN1CCC(Oc2ccc(-c3cccc(NC(=O)c4cn(Cc5ccc(C(C)(C)C)cc5)nn4)c3)c(-c3cccc(C(F)(F)F)c3)c2)CC1,3000 nM,3000 nM,inactive,
CN1CCC(Oc2ccc(-c3cccc(NC(=O)c4cn(Cc5ccccc5)nn4)c3)c(-c3cccc(C(F)(F)F)c3)c2)CC1,1700 nM,2200 nM,Active,Activity (MCF7 [2]): Non-Toxic; inhibition [3]: Dose-dependent effect; inhibition [4]: Dose-dependent effect; Activity (MCF7 [5]): Non-Toxic; Activity (MCF7 [6]): Non-Toxic; inhibition [8]: Dose-dependent effect; inhibition [9]: Dose-dependent effect
CO[C@@H]1[C@@H](OC(N)=O)[C@@H](O)[C@H](Oc2ccc3c(O)c(NC(=O)c4ccc(O)c(CC=C(C)C)c4)c(=O)oc3c2C)OC1(C)C [NOVOBIOCIN],,,,EC50 [10]: 700000 nM
CN1CCC(Oc2ccc(-c3cccc(NC(=O)c4ccc(Br)cc4)c3)c(-c3cccc(C(F)(F)F)c3)c2)CC1,3900 nM,3000 nM,Active,Activity (MCF7 [2]): Non-Toxic; inhibition [3]: Dose-dependent effect; inhibition [4]: Dose-dependent effect; Activity (MCF7 [5]): Non-Toxic; Activity (MCF7 [6]): Non-Toxic; inhibition [8]: Dose-dependent effect; inhibition [9]: Dose-dependent effect
CN1CCC(Oc2ccc(-c3ccc(NC(=O)c4cn(Cc5ccc(C(C)(C)C)cc5)nn4)cc3)c(-c3cccc(C(F)(F)F)c3)c2)CC1,5000 nM,4400 nM,inactive,
CN1CCC(Oc2ccc(-c3cccc(NC(=O)c4cn(Cc5ccc([N+](=O)[O-])cc5)nn4)c3)c(-c3cccc(C(F)(F)F)c3)c2)CC1,2000 nM,1900 nM,Active,
